Our source for the LD90, LC50 and Activity values is ChEMBL document CHEMBL1158578, “Phloroglucinols from the argentine ferns Elaphoglossum gayanum and E. piloselloides” (2010).

What all share (type): functional
Experiment [1] has as its system Biomphalaria peregrina. The experiment is described as follows: Molluscicidal activity against Biomphalaria peregrina after 24 hrs. In a few lines:
(§1)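 Snails (Biomphalaria peregrina) exposed for 24 h to test samples at 50, 20, 10, 5 and 2.5 ppm, with 21 snails per concentration. Mortality was recorded as a percentage. LD50 and LD90 were calculated from the mortality data by probit analysis. CuSO4 at 10 ppm served as the positive control, alongside an untreated control.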

The test system of experiment [2] is Biomphalaria peregrina. The experiment in a line: Molluscicidal activity against Biomphalaria peregrina assessed as mortality at 2.5 ppm after 24 hrs. The method, boiled down: as §1
In experiment [3] the test system is Biomphalaria peregrina. The experiment is described as follows: Molluscicidal activity against Biomphalaria peregrina assessed as mortality at 10 ppm after 24 hrs. The method, boiled down: as §1
Experiment [4] has as its system Biomphalaria peregrina. The experiment in a line: Molluscicidal activity against Biomphalaria peregrina assessed as mortality at 5 ppm after 24 hrs. The method, boiled down: as §1

Take `CCCC(=O)C1=C(O)C(C)(CC=C(C)C)C(O)=C(Cc2c(O)c(O)cc(OC)c2C(=O)CCC)C1=O` (stereo not given) [ELAPHOPILOSIN D]: in the experiment with Biomphalaria peregrina [1], the LD90 was 22.8 µM. Besides, in the experiment with Biomphalaria peregrina [1] (Biomphalaria peregrina, 24 h, read-out: LD50 (the source's name)), the LC50 was 14.4 µM. Further, the Activity in the experiment on Biomphalaria peregrina [2] is recorded as 10%; with Biomphalaria peregrina [3] it was 81%; with Biomphalaria peregrina [4] it was 24%.
